In test [1] the target is Serine/threonine-protein kinase ULK2 (Homo sapiens) (UniProt Q8IYT8). Kind of test: Inhibition of ULK2 (unknown origin) at 1 uM by Ambit Kinomescan binding assay relative to control.
Test [2] deals with Calcium/calmodulin-dependent protein kinase type II subunit gamma (Homo sapiens) (UniProt Q13555). The test can be described thus: Inhibition of CaMK2g Lys1 labeling site harbouring TSTQEYAAKIINTK in human A-375 cells at 5 uM by KiNativ Profiling analysis relative to control. Type of test: cell-based.
Test [3] addresses DNA-PK/Ku70/Ku85 (Homo sapiens) (UniProt P78527+P12956+P13010). The test can be described thus: Inhibition of DNAPK ATP labeling site harbouring KGGSWIQEINVAEK in human A-375 cells at 5 uM by KiNativ Profiling analysis relative to control. Type of test: cell-based. Put shortly:
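Live A375 melanoma cells were treated with compound at 0.5 or 5 μM, then lysed. Lysates were labeled with a lysine-reactive ATP or ADP-biotin probe. The read-out was protection of each kinase probe-labeling site from labeling, relative to control.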

For test [4], the target named is Phosphatidylinositol 4-kinase beta (Homo sapiens) (UniProt Q9UBF8). Kind of test: Inhibition of PI4KB ATP labeling site harbouring VPHTQAVVLNSKDK in human A-375 cells at 0.05 uM by KiNativ Profiling analysis relative to control. The class given is cell-based.
Test [5] has as its target Serine/threonine-protein kinase pim-3 (Homo sapiens) (UniProt Q86V86). Kind of test: Inhibition of PIM3 (unknown origin) at 1 uM by Ambit Kinomescan binding assay relative to control; values are per cent of control.
In test [6] the target is Fibroblast growth factor receptor 2 (Homo sapiens) (UniProt P21802). Kind of test: Inhibition of FGFR2 (unknown origin) at 1 uM by Ambit Kinomescan binding assay relative to control; values are per cent of control.
For test [7], the target named is Bone morphogenetic protein receptor type-1A (Homo sapiens) (UniProt P36894). The test can be described thus: Inhibition of BMPR1A (unknown origin) at 1 uM by Ambit Kinomescan binding assay relative to control; values are per cent of control.
For test [8], the system named is Tyrosine-protein kinase ABL1 (Homo sapiens), P00519 [F317I]. The test can be described thus: Inhibition of ABL1 F317I mutant (unknown origin) at 10 uM by Ambit Kinomescan binding assay relative to control.
Test [9] addresses RAC-alpha serine/threonine-protein kinase (Homo sapiens) (UniProt P31749). The test can be described thus: Inhibition of AKT1 (unknown origin) at 10 uM by Ambit Kinomescan binding assay.
Test [10] deals with 5'-AMP-activated protein kinase catalytic subunit alpha-1 (Homo sapiens) (UniProt Q13131). The test can be described thus: Inhibition of AMPK-alpha1 (unknown origin) at 10 uM by Ambit Kinomescan binding assay relative to control.
Test [11] deals with Calcium/calmodulin-dependent protein kinase type II subunit gamma (Homo sapiens) (UniProt Q13555). The test can be described thus: Inhibition of CaMK2g Lys1 labeling site harbouring TSTQEYAAKIINTK in human Huh-7 cell lysate at 1 uM by KiNativ Profiling analysis relative to control. The class given is subcellular.
Test [12] can be described thus: Inhibition of KHS2 Lys1 labeling site in human Huh-7 cell lysate at 1 uM by KiNativ Profiling analysis relative to control. The following applies: condition cancer.
Test [13] has as its target T1, Serine/threonine-protein kinase D2 (Homo sapiens) (UniProt Q9BZL6).
T1 sequence (whole entry): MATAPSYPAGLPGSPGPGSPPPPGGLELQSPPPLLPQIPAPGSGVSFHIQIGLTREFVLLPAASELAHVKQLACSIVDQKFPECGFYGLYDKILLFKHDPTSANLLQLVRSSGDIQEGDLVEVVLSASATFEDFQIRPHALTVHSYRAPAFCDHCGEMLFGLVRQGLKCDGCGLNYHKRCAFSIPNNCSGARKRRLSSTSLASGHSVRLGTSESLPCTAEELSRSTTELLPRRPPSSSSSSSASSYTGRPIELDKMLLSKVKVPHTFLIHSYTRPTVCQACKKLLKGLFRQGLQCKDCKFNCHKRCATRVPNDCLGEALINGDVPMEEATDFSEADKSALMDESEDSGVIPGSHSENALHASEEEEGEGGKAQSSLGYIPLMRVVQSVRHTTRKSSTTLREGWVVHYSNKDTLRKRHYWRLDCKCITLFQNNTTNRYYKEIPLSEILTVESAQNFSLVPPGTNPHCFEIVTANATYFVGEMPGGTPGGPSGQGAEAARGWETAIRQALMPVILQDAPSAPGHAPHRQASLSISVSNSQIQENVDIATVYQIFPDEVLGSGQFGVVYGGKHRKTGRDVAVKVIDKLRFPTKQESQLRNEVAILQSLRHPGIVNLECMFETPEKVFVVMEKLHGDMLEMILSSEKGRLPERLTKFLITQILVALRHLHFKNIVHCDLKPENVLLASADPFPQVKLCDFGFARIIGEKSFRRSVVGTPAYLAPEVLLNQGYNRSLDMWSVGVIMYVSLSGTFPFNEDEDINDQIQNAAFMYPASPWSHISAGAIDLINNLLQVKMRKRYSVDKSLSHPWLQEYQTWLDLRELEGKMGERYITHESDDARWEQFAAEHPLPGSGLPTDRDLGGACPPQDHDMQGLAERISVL
Kind of test: Inhibition of PKD2 Lys2 labeling site in human Huh-7 cell lysate at 1 uM by KiNativ Profiling analysis relative to control. The class given is subcellular.

Test [14] addresses Cyclin-dependent kinase 9 (Homo sapiens) (UniProt P50750). The test can be described thus: Inhibition of CDK9 Lys2 labeling site in human Huh-7 cells at 1 uM by KiNativ Profiling analysis relative to control. The class given is cell-based.

Structures are written as SMILES. Activity calls are given as the source filed them. No cut-off for these calls is given here.

Chain of Calcium/calmodulin-dependent protein kinase type II subunit gamma (Homo sapiens) (Q13555 whole entry): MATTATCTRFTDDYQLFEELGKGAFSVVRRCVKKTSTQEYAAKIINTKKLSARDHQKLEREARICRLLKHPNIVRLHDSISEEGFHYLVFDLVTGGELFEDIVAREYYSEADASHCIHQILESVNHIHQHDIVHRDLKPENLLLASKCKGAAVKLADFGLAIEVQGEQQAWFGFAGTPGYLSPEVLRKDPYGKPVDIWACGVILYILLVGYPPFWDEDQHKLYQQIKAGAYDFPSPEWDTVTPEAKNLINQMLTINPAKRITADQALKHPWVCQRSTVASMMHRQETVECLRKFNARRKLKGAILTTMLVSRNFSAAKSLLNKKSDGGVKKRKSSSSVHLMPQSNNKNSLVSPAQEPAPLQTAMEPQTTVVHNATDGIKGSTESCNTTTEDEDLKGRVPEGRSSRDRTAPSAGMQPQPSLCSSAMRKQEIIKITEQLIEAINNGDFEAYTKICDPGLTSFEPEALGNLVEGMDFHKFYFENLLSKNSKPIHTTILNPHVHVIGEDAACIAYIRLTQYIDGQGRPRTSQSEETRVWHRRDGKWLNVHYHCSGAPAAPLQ
Chain of RAC-alpha serine/threonine-protein kinase (Homo sapiens) (P31749 whole entry): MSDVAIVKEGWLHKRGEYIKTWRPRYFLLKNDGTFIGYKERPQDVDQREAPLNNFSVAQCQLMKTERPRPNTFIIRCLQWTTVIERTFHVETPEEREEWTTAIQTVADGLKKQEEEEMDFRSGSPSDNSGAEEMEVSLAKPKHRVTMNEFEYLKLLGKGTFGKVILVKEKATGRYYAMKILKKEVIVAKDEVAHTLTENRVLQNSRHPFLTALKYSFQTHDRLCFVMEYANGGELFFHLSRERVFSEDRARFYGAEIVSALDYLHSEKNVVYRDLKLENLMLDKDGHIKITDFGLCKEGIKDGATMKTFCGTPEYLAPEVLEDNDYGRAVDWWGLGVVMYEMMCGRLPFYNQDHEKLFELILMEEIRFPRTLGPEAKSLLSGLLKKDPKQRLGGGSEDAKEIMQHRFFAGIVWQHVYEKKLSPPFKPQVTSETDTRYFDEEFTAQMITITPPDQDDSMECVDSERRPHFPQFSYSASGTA
Chain of 5'-AMP-activated protein kinase catalytic subunit alpha-1 (Homo sapiens) (Q13131 whole entry, looked up): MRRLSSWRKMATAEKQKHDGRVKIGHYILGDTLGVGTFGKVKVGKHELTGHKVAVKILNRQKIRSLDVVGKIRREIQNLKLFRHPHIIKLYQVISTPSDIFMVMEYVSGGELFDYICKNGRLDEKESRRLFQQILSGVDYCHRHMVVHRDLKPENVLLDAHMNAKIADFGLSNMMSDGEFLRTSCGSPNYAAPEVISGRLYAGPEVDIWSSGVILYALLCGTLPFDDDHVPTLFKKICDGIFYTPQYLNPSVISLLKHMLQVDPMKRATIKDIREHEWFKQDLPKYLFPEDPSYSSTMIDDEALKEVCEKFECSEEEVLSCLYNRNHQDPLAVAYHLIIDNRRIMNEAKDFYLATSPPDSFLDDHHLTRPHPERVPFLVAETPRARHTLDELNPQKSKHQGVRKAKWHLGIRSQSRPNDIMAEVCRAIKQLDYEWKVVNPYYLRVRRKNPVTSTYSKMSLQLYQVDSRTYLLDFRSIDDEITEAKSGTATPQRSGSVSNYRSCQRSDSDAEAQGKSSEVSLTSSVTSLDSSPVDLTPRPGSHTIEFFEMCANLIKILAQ
Chain of Phosphatidylinositol 4-kinase beta (Homo sapiens) (Q9UBF8 2-816 limits assumed): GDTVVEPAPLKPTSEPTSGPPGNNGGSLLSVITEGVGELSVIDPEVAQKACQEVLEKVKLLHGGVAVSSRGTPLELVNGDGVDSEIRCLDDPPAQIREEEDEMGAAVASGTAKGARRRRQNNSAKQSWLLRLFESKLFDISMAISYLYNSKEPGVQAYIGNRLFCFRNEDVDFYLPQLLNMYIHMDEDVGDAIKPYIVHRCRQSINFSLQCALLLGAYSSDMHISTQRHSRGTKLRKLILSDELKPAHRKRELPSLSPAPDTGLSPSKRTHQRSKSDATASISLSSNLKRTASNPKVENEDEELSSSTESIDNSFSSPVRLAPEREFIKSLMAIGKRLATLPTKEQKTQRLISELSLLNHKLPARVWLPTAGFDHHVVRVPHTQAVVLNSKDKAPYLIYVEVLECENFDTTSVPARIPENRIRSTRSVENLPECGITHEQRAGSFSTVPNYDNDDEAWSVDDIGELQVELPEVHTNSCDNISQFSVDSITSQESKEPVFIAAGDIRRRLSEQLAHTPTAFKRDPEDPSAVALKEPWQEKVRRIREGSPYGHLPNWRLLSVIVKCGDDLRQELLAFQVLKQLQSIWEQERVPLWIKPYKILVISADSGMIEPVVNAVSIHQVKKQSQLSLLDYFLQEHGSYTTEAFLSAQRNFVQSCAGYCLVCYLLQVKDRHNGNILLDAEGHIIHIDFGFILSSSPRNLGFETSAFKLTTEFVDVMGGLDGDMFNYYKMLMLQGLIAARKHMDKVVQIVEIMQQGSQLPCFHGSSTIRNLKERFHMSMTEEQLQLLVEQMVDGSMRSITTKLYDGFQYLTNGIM
Chain of Serine/threonine-protein kinase ULK2 (Homo sapiens) (Q8IYT8 whole entry): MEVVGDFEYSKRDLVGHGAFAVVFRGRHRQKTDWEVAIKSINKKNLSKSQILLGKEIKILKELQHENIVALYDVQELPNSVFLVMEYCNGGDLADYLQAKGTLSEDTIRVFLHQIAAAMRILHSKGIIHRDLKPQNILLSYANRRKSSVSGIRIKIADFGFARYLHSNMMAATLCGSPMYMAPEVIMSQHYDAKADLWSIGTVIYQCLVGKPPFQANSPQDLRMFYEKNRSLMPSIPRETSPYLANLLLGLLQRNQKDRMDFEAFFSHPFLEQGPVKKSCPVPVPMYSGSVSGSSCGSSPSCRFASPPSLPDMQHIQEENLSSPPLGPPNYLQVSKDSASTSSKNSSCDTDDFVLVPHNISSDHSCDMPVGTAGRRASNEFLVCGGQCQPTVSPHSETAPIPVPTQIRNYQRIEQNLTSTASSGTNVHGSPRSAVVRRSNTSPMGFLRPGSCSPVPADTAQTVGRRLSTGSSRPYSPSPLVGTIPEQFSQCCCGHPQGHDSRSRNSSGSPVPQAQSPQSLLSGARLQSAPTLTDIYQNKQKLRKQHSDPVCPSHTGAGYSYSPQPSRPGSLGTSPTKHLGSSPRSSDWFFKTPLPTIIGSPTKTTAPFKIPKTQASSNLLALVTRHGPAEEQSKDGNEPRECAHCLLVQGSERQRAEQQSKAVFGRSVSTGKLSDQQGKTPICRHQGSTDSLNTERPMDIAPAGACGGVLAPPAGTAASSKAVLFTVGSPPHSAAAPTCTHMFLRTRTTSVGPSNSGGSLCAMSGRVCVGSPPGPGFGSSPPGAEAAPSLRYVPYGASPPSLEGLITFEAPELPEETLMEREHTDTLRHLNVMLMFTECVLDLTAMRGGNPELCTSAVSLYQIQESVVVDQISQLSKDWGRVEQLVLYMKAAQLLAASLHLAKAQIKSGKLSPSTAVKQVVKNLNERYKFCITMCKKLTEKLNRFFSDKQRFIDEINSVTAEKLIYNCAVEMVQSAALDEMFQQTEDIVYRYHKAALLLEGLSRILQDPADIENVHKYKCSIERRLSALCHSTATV
Chain of Cyclin-dependent kinase 9 (Homo sapiens) (P50750 whole entry): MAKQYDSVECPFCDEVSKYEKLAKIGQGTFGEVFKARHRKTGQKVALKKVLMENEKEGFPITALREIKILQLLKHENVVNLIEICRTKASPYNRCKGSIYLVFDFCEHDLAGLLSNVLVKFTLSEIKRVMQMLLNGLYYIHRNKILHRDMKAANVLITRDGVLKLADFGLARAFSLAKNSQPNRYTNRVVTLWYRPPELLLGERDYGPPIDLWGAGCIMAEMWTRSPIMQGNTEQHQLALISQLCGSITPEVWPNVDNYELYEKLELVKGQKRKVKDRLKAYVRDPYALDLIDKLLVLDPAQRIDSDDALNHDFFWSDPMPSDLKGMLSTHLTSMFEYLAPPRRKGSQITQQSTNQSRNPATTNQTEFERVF
Chain of Bone morphogenetic protein receptor type-1A (Homo sapiens) (P36894 whole entry): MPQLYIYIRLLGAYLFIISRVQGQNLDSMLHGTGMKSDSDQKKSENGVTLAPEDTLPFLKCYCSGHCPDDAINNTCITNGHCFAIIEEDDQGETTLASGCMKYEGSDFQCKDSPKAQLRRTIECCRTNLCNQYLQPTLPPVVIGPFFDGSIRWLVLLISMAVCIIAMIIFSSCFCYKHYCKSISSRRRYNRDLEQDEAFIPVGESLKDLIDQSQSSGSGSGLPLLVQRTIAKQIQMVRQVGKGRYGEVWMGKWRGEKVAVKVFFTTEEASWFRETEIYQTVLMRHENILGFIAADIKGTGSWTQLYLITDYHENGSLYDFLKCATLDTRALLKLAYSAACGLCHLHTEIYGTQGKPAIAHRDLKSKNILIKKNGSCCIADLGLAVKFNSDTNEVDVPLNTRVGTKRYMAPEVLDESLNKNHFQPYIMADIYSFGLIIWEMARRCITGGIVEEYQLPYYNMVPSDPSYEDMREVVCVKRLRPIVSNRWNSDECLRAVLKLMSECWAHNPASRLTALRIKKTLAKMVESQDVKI

Regarding `CCN1CCN(Cc2ccc(NC(=O)c3ccc(C)c(/C=C/c4cnc5[nH]ccc5c4OC)c3)cc2C(F)(F)F)CC1`, the inhibition in [1] was 81%; in test [2], 14.6%; in test [3], -8.9%; in [4] it was -10%. For the same compound, the residual activity in test [5] and in test [7] was 100% in each case. In test [6], this compound registered a percent of control of 5.4%.
Consider `CCN1CCN(Cc2ccc(NC(=O)c3ccc(C)c(Oc4ccnc5[nH]ccc45)c3)cc2C(F)(F)F)CC1`, for which the inhibition in test [8] worked out at 0.05%; in test [10] it was 33%. Further, the inhibition entry in test [9] was “inactive”.
For `CNc1cc(Oc2cc(C(=O)Nc3cc(N4CCN(C)CC4)cc(C(F)(F)F)c3)ccc2C)ncn1`, the inhibition in [11] was 6%; in test [13] it was -3.5%; in test [14] it was 22.4%. The inhibition at 1 µM in test [12] came out at 0.9%.

Broadly, the inhibition is the drop in the measured response relative to a control, in per cent. The residual activity is the activity still measured, relative to the control. Low values mean a large loss of activity, high ones a small loss of activity.

The values are drawn from ChEMBL document CHEMBL5696442, “Discovery of type II inhibitors of TGFβ-activated kinase 1 (TAK1) and mitogen-activated protein kinase kinase kinase kinase 2 (MAP4K2)” (J Med Chem, 2015).
